# Assay outcomes deposited in PubChem by The Scripps Research Institute Molecular Screening Center.
# OX1R antag-1 = human HCRTR1 antagonism; AID 434989; 330,000 tested, 0.43% active; O43613; CHO/OX1R cells, Fluo-8 calcium fluorescence, orexin A; inhibition, % at 5 µM;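 active = inhibition above its plate's threshold, mean inhibition of all tested compounds on the plate plus 3 SD, cut at about 37% in these data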;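 also: 0% = orexin A challenge wells and 100% = SB-334867-A antagonist wells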
# GPR7 antagonist = blocks human GPR7 receptor signaling. inhibition, % at 4.4 µM. P48145. GPR7-expressing cells, fluorescence antagonist assay. 290,000 tested, 1.1% active; in the data active = inhibition above about 16%, passing the limit was not always enough;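 also: cells stimulated with the agonist NPW; 0% = agonist with vehicle and 100% = vehicle without agonist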
# Target sequence (P48145 whole entry, looked up): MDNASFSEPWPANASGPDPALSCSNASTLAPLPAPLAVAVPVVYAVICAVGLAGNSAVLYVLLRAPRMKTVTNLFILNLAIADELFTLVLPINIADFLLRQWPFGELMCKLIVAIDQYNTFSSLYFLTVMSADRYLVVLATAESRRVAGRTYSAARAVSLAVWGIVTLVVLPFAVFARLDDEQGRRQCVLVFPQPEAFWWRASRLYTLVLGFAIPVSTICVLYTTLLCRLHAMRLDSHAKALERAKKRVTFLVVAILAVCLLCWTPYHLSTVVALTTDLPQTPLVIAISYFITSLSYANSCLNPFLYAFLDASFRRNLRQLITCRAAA
# CHO parental Ca = counter-screen for OX1R antagonists: effect in parental CHO cells | parental CHO-K1, ATP-induced calcium, Fluo-8 fluorescence | inhibition, % at 5.6 µM | 330,000 tested, 0.63% active | AID 463079;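 active = inhibition above that plate's mean sample inhibition plus 3 SD, cut at about 26% in these data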;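 also: 0% = ATP-challenged DMSO wells and 100% = DMSO wells without ATP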
#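 Assay system: parental CHO cells; Read-out basis: percent inhibition of ATP-evoked calcium rise, normalized to controls; Benchmarks: ATP and no-ATP DMSO wells; Compound dosing: single nominal dose of 5.6 µM per compound; Signal: Fluo-8 calcium dye fluorescence; Also added: ATP as calcium-mobilizing challenge; Repeats: singlicate.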
# TAAR1 agonist = human TAAR1 agonism. CHO RD-HGA16 TAAR1, Fluo-8 calcium fluorescence; vehicle wells 0%, saturating PEA agonist 100%. Q96RJ0. 360,000 tested, 0.99% active. activation, % at 3 µM;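 active = activation above the mean activation of all test compounds in the run plus 3 SD, cut at about 38% in these data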
# Target sequence (Q96RJ0 whole entry, looked up): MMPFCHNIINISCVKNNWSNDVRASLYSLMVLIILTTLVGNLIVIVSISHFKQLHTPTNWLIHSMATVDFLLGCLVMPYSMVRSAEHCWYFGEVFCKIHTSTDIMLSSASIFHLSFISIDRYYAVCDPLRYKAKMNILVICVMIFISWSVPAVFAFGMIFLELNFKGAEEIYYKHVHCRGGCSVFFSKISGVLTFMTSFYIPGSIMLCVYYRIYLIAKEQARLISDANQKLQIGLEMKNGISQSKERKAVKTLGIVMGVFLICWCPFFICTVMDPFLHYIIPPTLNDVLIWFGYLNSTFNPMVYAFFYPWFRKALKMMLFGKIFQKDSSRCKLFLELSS
#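 System: CHO RD-HGA16 cells carrying human TAAR1 plus Gα16; Incubation: 17-24 h seeding, 75 min 37 °C dye, 30 min RT; Measured by: Fluo-8 fluorescence, 5 s baseline then 140 s kinetic read; Control set: DMSO and PEA EC100; Replication: single well for each compound.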
# TAAR1 antag = human TAAR1 antagonism; Q96RJ0; CHO RD-HGA16 TAAR1, Fluo-8 calcium fluorescence, antagonist; inhibition, % at 3 µM; 360,000 tested, 1.5% active; AID 624466;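 active = inhibition above a per-plate cutoff, the mean inhibition of test compounds on that plate plus 3 SD, cut at about 49% in these data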;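 also: 0% = DMSO plus EC80 beta-PEA response and 100% = DMSO alone without agonist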
#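 Assay system: CHO-derived RD-HGA16 cells stably expressing human TAAR1 plus Gα16. Timing: 140 s kinetic read after compound, 140 s after agonist. Technique: kinetic Fluo-8 calcium fluorescence measurement. Measure: % inhibition of agonist calcium response.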
# OX1R antag-2 = OX1R (human) antagonism; OX1R-expressing cells, FRET antagonist read-out; AID 485270; inhibition, % at 6.6 µM; 330,000 tested, 1.8% active; in the data active = inhibition mostly above about 38%, no sharp cut-off; inactive = mostly below about 40%;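 also: 0% = agonist challenge alone and 100% = reference antagonist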
# * hit, by the source's call; nt = no result shown. This is a sample that favours compounds with a hit; in the whole collection about 4.6% have one here.
SMILES,OX1R antag-1,GPR7 antagonist,CHO parental Ca,TAAR1 agonist,TAAR1 antag,OX1R antag-2
CC(C)(C)S(=O)N1Cc2cc(C(=O)NCC(F)(F)F)nc(-c3cccc(-c4cccc(F)c4)c3)c2[C@@H]1CCO (stereo partly specified),nt,nt,nt,14.7,50.8*,nt
O=C(Oc1ccc(-c2cn3c(n2)SCC3)cc1)c1ccccc1,31.4,17.9*,15.3,9.6,19.5,13.1
Cc1cccc(C)c1NC(=O)C(c1ccccc1F)n1c(=O)c(-c2ccco2)nc2ccccc21 (stereo unspecified),nt,nt,nt,-1.3,-16.1,nt
Cc1cc(C)nc(NS(=O)(=O)c2ccc(NC(=O)Nc3ccccc3)cc2)n1,-7.3,-6.7,-14.2,14.1,2.5,18.6
COc1ccc(NC(=O)Cn2c3ccccc3c3nc4n(c(=O)c32)CCS4)cc1,4.1,5.0,-5.2,1.8,-18.8,73.8*
CCOc1ncccc1C(=O)Nc1cc2c(cc1Br)OCCO2,21.6,nt,-30.4,7.0,-20.8,39.8*
COc1ccc(CCNC(=O)c2cc3c(=O)n4cccc(C)c4nc3n(CCCN3CCOCC3)c2=N)cc1,-18.0,-7.6,-16.3,-0.4,5.2,22.8
CCOc1ncccc1C(=O)Nc1nnc(C2CC2)s1,8.9,0.1,-11.9,2.8,4.8,73.9*
Cc1ccccc1C(=O)N1CCN(c2ccc(NC(=O)CSc3ccc(Cl)cc3)cc2)CC1,12.6,5.8,31.2*,13.7,52.7*,23.2
Cc1ccc(-c2cc(-c3ccc(C)cc3O)[nH]n2)cc1,-30.7,-15.2,-16.0,5.0,-3.1,10.1
CCOC(=O)c1cnc(SCc2nc(N)nc(Nc3ccc(F)cc3)n2)nc1N,15.9,-6.2,-17.3,11.3,12.5,60.6*
O=C(Nc1ccc(Cl)cc1)Nc1ccccc1NS(=O)(=O)c1cccs1,-25.5,-12.7,-7.4,14.6,9.0,60.4*
COc1ccc(NC(=O)N2CCc3cc(OC)c(OC)cc3C2)cc1,0.9,-6.8,2.6,1.1,-6.3,2.6
N/C(=N\OC(=O)C1CC1)c1ccc([N+](=O)[O-])s1,-13.0,-9.6,-1.6,16.4,7.6,56.0*
CC(C)CN(C(=O)COC(=O)c1ccccc1Sc1ccccc1C#N)C1CCS(=O)(=O)C1 (stereo unspecified),-30.4,-0.9,-13.3,2.6,-3.8,15.1
NS(=O)(=O)c1ccc(CCNC(=O)CSc2cccs2)cc1,-8.2,-2.6,0.2,3.3,4.2,4.5
CCOC(=O)c1cc(C)sc1NC(=O)CN1CCN(C(=O)c2ccco2)CC1,52.9*,-21.5,87.1*,41.6*,34.5,7.3
CC(=O)N1CCOc2ccc(S(=O)(=O)NCCc3cccc(C)c3)cc21,-19.3,-0.2,-14.8,46.7*,8.5,9.8
O=C(Nc1ccccn1)NC(C(F)(F)F)C(F)(F)F,-15.2,-2.8,-0.9,1.4,2.8,-0.1
CCNS(=O)(=O)c1ccc(CCC(N)=O)cc1,-0.2,19.0*,-7.3,7.2,-6.3,8.5
CN1CCN(C2CN(Cc3cn(Cc4ccccc4)nn3)S(=O)(=O)C2)CC1 (stereo unspecified),nt,nt,nt,0.6,-25.5,nt
CC(=O)c1c(C)oc2ccc(N(C(C)=O)S(=O)(=O)c3cccc4cccnc34)cc12,-9.0,-5.1,-17.6,15.4,59.0*,15.5
CCn1cnc2cc(NCc3cccc(OC)c3O)ccc21,2.0,-0.3,-7.6,1.1,-2.6,-1.2
COC(=O)c1cccc2nc3c(C(C)O)cccc3nc12 (stereo unspecified),-19.1,nt,-7.9,1.3,-19.2,50.2*
CCCCC(O)(CCCC)C(=O)N/N=C(\C)c1ccc(Cl)cc1,-4.7,20.5*,-22.8,-1.8,-30.5,8.3
SMILES,OX1R antag-1,GPR7 antagonist,CHO parental Ca,TAAR1 agonist,TAAR1 antag,OX1R antag-2
Cc1cccc(C)c1NC(=O)c1ccc([N+](=O)[O-])s1,-21.2,2.3,-4.7,4.1,-9.6,46.1
O=C(COc1ccc([N+](=O)[O-])cc1)N(Cc1ccccc1)Cc1ccccc1,-14.3,31.1*,-8.3,-0.1,13.9,34.5
Cn1c2ccccc2c(=O)c2cc(C#CC3=CCCCC3)ccc21,0.4,nt,-29.4,3.1,21.2,36.8*
COc1ccc(C(c2nnnn2CCc2ccccc2)N2CCN(C)CC2)cc1OC (stereo unspecified),nt,0.2,nt,7.1,-14.6,nt
CCCCCCCCNCCS(=O)(=O)NCCCCCCCC,nt,nt,nt,0.1,-3.5,nt
O=C(CN1CCN(S(=O)(=O)N2CCCCC2)CC1)Nc1ccc(Cl)c(Cl)c1,-4.8,1.2,31.8*,10.0,20.1,21.0
COc1ccc(NC(=O)CN(Cc2ccccc2)Cc2ccccc2)cc1S(N)(=O)=O,-10.4,-6.7,-10.9,2.6,14.7,12.5
O=C(c1ccccc1)c1ccc2nc(-c3ccc(NC(=O)c4ccccc4Br)cc3)[nH]c2c1,10.3,-1.2,19.6,11.7,68.0*,14.1
COc1cc(-c2cc(NC(C)=O)c3ncc(-c4ccccc4)n3c2)cc(OC)c1OC,nt,nt,nt,2.9,49.5*,nt
CC(C)N1CCN(Cc2cccc(-n3cccn3)c2)CC1CCO (stereo unspecified),-15.7,-6.3,-2.7,0.7,-6.7,3.0
O=C1c2cc(Cl)ccc2OC2(CCNCC2)C12CC(c1ccccc1)=NO2 (stereo unspecified),-2.5,nt,2.9,43.1*,38.9,31.8
O=C(CN1CCN(S(=O)(=O)N2CCCCC2)CC1)Nc1cc(Cl)cc(Cl)c1,-30.4,9.0,-23.4,-2.8,13.3,1.5
O=C(CN1CCC(NC(=O)C2CCCCC2)CC1)NCc1ccco1,-8.5,-7.6,-14.8,3.1,-3.8,14.6
O=C(Cc1ccccc1)Nc1nccs1,1.1,1.9,-3.0,3.7,-1.3,26.2
Cc1ccc2cc(C3C(C#N)=C(N)Oc4c3ccc3cccnc43)c(=O)[nH]c2c1 (stereo unspecified),-11.7,-6.3,-22.9,nt,nt,45.4*
O=C(COc1ccccc1)Nc1ccccc1NS(=O)(=O)c1cccs1,-13.2,-8.1,-11.3,-0.4,11.9,16.6
COc1cc(CNCCN2CCOCC2)ccc1OCc1ccc(Cl)cc1,-14.9,9.1,-17.6,4.2,-7.3,22.6
COc1ccc(CC(=O)Nc2ccc(C(C)=O)cc2)cc1,-72.4,25.1*,-4.2,0.5,7.4,20.7
O=C(Nc1ccc(F)cc1)Nc1cccc(Br)c1,61.4*,nt,75.8*,6.3,21.9,57.6*
CCCCN(CCCC)CC(O)COc1ccccc1C(=O)Nc1ccccc1 (stereo unspecified),-24.4,19.8*,-15.2,-0.3,-20.9,21.5
CSc1ccc(S(=O)(=O)Nc2ccc(S(=O)(=O)Nc3ccc(C)cc3)cc2)cc1,0.3,-2.4,-9.9,34.4,0.7,0.1
O=C(CN1C(=O)NC(Cc2ccccc2)C1=O)Nc1ccc(OC(F)F)cc1 (stereo unspecified),-3.8,nt,-13.2,-0.4,-3.3,19.1
NC1=NC(=O)CC(C(=O)Nc2cccc3ccccc23)S1 (stereo unspecified),-20.0,-11.8,-9.6,nt,nt,8.3
